Data from the M2OR odorant receptor database.

Key:
Settings in all cases: stereoisomer not certain
UniProt L7MU75 = target: T1, UniProt L7MU75
T1 sequence (whole entry): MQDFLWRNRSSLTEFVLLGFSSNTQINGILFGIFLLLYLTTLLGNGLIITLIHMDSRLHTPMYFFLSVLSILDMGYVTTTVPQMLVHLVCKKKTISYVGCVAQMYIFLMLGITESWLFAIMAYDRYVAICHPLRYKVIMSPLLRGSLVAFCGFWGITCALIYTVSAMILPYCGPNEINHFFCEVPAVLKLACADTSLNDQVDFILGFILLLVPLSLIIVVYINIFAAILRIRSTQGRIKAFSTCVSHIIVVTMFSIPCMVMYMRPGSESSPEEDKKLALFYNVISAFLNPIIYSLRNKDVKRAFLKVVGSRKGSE
Outline: (§1)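 Each receptor–molecule pair is labelled responsive or non-responsive (inactive) according to whether the original authors judged the measured signal statistically different from baseline. The data were taken from the main text and supplementary material of published papers and checked for typos and inconsistencies. Assay methods differed by source, with transient luciferase assays in mammalian cell lines being common.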

UniProt L7N210 = target: T2, UniProt L7N210
T2 sequence (whole entry): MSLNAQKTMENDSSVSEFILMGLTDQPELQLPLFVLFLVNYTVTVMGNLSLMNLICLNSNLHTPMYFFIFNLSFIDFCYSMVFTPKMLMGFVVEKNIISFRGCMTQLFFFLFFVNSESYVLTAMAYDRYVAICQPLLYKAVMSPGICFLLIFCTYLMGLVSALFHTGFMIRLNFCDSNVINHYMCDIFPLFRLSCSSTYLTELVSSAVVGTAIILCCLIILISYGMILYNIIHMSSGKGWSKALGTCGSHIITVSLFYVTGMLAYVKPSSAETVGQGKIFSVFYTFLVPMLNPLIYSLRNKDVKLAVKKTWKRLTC
Outline: as §1

UniProt Q3KPB0 = target: T3, UniProt Q3KPB0
T3 sequence (whole entry): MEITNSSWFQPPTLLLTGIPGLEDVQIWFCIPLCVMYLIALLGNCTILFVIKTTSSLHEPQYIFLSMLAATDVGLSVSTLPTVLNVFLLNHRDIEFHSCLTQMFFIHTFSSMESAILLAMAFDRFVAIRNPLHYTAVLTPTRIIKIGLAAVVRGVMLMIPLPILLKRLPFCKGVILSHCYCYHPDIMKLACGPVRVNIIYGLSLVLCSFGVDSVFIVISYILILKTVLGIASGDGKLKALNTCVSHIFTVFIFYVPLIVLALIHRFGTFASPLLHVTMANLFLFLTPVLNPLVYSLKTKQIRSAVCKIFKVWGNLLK
Outline: as §1

UniProt Q3U0P3 = target: T4, UniProt Q3U0P3
T4 sequence (whole entry): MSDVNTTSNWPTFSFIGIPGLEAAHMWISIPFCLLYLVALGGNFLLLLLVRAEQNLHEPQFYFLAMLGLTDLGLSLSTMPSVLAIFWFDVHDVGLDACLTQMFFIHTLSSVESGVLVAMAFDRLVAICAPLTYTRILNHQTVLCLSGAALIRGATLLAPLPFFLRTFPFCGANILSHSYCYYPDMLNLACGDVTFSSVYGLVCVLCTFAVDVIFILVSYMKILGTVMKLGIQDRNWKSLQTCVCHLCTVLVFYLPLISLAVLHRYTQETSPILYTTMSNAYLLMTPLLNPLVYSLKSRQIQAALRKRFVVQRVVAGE
Outline: as §1

UniProt Q7TQU8 = target: T5, UniProt Q7TQU8
T5 sequence (whole entry): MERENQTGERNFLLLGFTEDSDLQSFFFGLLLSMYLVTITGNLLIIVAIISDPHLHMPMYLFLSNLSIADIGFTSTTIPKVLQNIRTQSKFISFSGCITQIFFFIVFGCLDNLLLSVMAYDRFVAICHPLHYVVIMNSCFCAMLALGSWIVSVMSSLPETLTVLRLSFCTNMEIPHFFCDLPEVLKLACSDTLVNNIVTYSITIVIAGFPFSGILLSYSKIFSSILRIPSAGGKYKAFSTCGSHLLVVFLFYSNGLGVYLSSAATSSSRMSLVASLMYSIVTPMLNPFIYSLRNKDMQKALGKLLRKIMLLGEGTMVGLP
Outline: as §1

UniProt Q7TQV4 = target: T6, UniProt Q7TQV4
T6 sequence (whole entry): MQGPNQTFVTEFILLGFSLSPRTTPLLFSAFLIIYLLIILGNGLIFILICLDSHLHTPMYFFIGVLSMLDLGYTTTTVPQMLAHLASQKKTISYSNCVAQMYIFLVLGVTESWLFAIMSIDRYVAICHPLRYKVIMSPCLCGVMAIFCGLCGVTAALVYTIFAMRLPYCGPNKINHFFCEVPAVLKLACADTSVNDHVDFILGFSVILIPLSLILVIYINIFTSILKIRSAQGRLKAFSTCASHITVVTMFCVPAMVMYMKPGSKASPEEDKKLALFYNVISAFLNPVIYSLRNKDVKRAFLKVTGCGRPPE
Outline: as §1

Measured: odorant receptor agonist call

C1CCOC1
not listed: UniProt Q7TQV4
inactive: all other assays above

C=C(CC)CCCC(C)(C)O
not listed: UniProt Q7TQV4
inactive: all other assays above

CCCCCOC(=O)CC
not listed: UniProt Q7TQV4
inactive: all other assays above

Cc1ccc2c(c1)OCC(=O)CO2
not listed: UniProt Q7TQV4
inactive: all other assays above

Cc1ccc(OC(=O)C(C)C)cc1
not listed: UniProt Q7TQV4
inactive: all other assays above

CC(=O)OC1(C)CCC23CC1C(C)(C)C2CCC3C (configuration not stated)
active: UniProt Q3U0P3 | UniProt Q7TQU8
inactive: UniProt L7MU75 | UniProt L7N210 | UniProt Q3KPB0

C1CCOCC1
not listed: UniProt Q7TQV4
inactive: all other assays above

CC=CC(=O)C1=C(C)CCCC1(C)C
not listed: UniProt Q7TQV4
inactive: all other assays above

CC(C)=CCCC(C)=CCOC(=O)C(C)C
not listed: UniProt Q7TQV4
inactive: all other assays above

CC(=O)C1(C)CC2=C(CCCC2(C)C)CC1C (configuration not stated)
not listed: UniProt Q7TQV4
inactive: all other assays above

C=C(C)C1CCC(C)C(O)C1 (configuration not stated)
not listed: UniProt Q7TQV4
inactive: all other assays above

CC(CC=O)CCCC(C)(C)O (configuration not stated)
not listed: UniProt Q7TQV4
inactive: all other assays above

CCCCCC(C)O (configuration not stated)
not listed: UniProt Q7TQV4
inactive: all other assays above

OCC=Cc1ccccc1
active: UniProt L7N210
not listed: UniProt Q7TQV4
inactive: all other assays above

CCC=CCCCCC=O
not listed: UniProt Q7TQV4
inactive: all other assays above

CCc1ccc(O)cc1
active: UniProt L7N210
not listed: UniProt Q7TQV4
inactive: all other assays above

C=C(C)C1CCC2(C)OC2C1 (configuration not stated)
not listed: UniProt Q7TQV4
inactive: all other assays above

CC=C(C)C=O
not listed: UniProt Q7TQV4
inactive: all other assays above

CCCCCC(=Cc1ccccc1)C(OC)OC
not listed: UniProt Q7TQV4
inactive: all other assays above

CCCCCOC(=O)CCC
not listed: UniProt Q7TQV4
inactive: all other assays above

CCCCCCCCCCCO
not listed: UniProt Q7TQV4
inactive: all other assays above

Cc1ccc(C(C)C)c(O)c1
not listed: UniProt Q7TQV4
inactive: all other assays above

CCCCCCCCCC(=O)[O-].[H+]
inactive: all assays above

CCCCCC(=O)CC
inactive: all assays above

CCOC(=O)C(C)C
inactive: all assays above

CC(=O)Oc1ccccc1
inactive: all assays above

CCCCCCCO
inactive: all assays above

CC(C)=CCCC(C)=CCO
inactive: all assays above

CCCCCCCCCS
inactive: all assays above

CC(C)=C1CCC(C)CC1=O (configuration not stated)
not listed: UniProt Q7TQV4
inactive: all other assays above

CCCCCCCCC=CC=O
not listed: UniProt Q7TQV4
inactive: all other assays above

CCCCCC=O
inactive: all assays above

CCCCOC=O
inactive: all assays above

CCCCCOC(=O)CCCCC
inactive: all assays above

CCOC(=O)C(C)CC (configuration not stated)
not listed: UniProt Q7TQV4
inactive: all other assays above

CCCCCCCCOC=O
not listed: UniProt Q7TQV4
inactive: all other assays above

CCCCC(C)=O
inactive: all assays above

CCCCCCCC(C)=O
inactive: all assays above

CCCCCCCCCO
inactive: all assays above

CCCCCCCCS
inactive: all assays above

CCCCC(=O)CC
inactive: all assays above

CCCCCCC(C)=O
inactive: all assays above

CCCCCC1=C(C)CCC1=O
inactive: all assays above
